≈ marks a conversion by molar mass, not a printed value. Calls of active or inactive are those of the source. The rule behind the calls is not given here.
Assays:
HUVEC [1] = experiment: Cytotoxicity against human HUVEC cells assessed as reduction in cell viability at 10 uM measured for 24 hrs by SRB assay; format: toxicity, cell-based
Outline: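 HUVECs were grown on gelatin-coated dishes in M199 with 20% bovine serum and 10 IU/mL FGF2 at 37 °C, 5% CO2. Cells were seeded in 96-well plates, incubated overnight, then exposed to compound for 24 h. They were TCA-fixed, stained for 10 min with 0.4% SRB in 1% acetic acid, and dissolved in 10 mM Tris (pH 10.5). A540 survival was calculated relative to blank and control, from at least three experiments.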

HUVEC [2] = experiment: Cytotoxicity against human HUVEC cells assessed as reduction in erastin-induced cell survival at 10 uM measured for 24 hrs by SRB assay; format: toxicity, cell-based
Outline: (§1)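 HUVECs (gelatin-coated dishes, M199 with 20% bovine serum and FGF2, 37 °C, 5% CO2) seeded in 96-well plates and incubated overnight. Treated 24 h with 10 μM erastin alone or with compound (10 μM, or a range of concentrations). Cells fixed with TCA, stained with 0.4% SRB in 1% acetic acid, dissolved in 10 mM Tris pH 10.5, A540 read. Survival computed relative to blank and untreated control. At least three separate experiments.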

HUVEC [3] = experiment: Anti-ferroptotic activity against Erastin-induced ferroptosis in human HUVEC cells assessed as cell viability incubated for 24 hrs by SRB assay; format: functional, cell-based; outline: as §1
[4] = Antioxidant activity assessed as DPPH radical scavenging activity incubated for 30 mins; format: functional
Outline: (§2)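 DPPH at 100 μM in ethanol (180 μL) mixed with compound in DMSO (20 μL), giving 50 μM final compound. Kept 30 min in the dark at room temperature, then A517 read to obtain DPPH clearance. For IC50, a concentration gradient of compound was tested and the curve fitted.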

[5] = Kinetic solubility of compound in PBS buffer at pH7.4 incubated for; format: physicochemical; details: pH 7.4, read-out: Kinetic_solubility
Outline: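 DMSO stocks ([…]) were diluted 4 μL into 196 μL of 10 mM PBS pH 7.4, giving final concentrations of 3.13–200 μM. Plate shaken for 10 s and incubated 2 h at 37 °C. Solubility taken as the highest concentration with no measurable turbidity.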

[6] = Antioxidant activity assessed as DPPH radical scavenging activity at 50 uM incubated for 30 mins relative to control; format: functional; outline: as §2
HUVEC [7] = experiment: Cytotoxicity against human HUVEC cells assessed as high glucose-induced cell survival at 10 uM measured for 24 hrs by SRB assay; format: toxicity, cell-based
Outline: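 HUVECs in M199 with 20% bovine serum and FGF2, plated in 96-well plates, incubated overnight. Exposed to 30 mM high glucose alone or with 10 μM compound for 24 h. Viability by SRB (TCA fixation, 0.4% SRB stain, Tris pH 10.5 solubilisation, A540). Survival expressed relative to blank and untreated control. n = 3.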

[8] = Microsomal stability in human liver microsome assessed as parent compound remaining measured after 60 mins in absence of NADPH by LC-MS/MS analysis; format: ADME; details: liver microsomes, read-out: Stability
Outline: (§3)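 Compound at 1 μM final was incubated at 37 °C with liver microsomes (human, rat or mouse) in pH 7.4 buffer, with and without NADPH. Verapamil served as reference. Samples taken at 0–60 min and quenched in acetonitrile with tolbutamide internal standard. Analysed by LC-MS/MS on a C18 column with a water/acetonitrile 0.1% TFA gradient. Parent remaining reported at 60 min; T1/2 also derived.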

[9] = Microsomal stability in rat liver microsome assessed as parent compound remaining measured after 60 mins in absence of NADPH by LC-MS/MS analysis; format: ADME; details: liver microsomes, read-out: Stability; outline: as §3
[10] = Microsomal stability in mouse liver microsome assessed as parent compound remaining measured after 60 mins in absence of NADPH by LC-MS/MS analysis; format: ADME; details: liver microsomes, read-out: Stability; outline: as §3
[11] = Microsomal stability in human liver microsome assessed as parent compound remaining measured after 60 mins in presence of NADPH by LC-MS/MS analysis; format: ADME; details: liver microsomes, read-out: Stability; outline: as §3
[12] = Microsomal stability in rat liver microsome assessed as parent compound remaining measured after 60 mins in presence of NADPH by LC-MS/MS analysis; format: ADME; details: liver microsomes, read-out: Stability; outline: as §3
[13] = Microsomal stability in mouse liver microsome assessed as parent compound remaining measured after 60 mins in presence of NADPH by LC-MS/MS analysis; format: ADME; details: liver microsomes, read-out: Stability; outline: as §3
[14] = Microsomal stability in human liver microsome assessed as half life measured upto 60 mins by LC-MS/MS analysis; format: ADME; details: liver microsomes
[15] = Microsomal stability in rat liver microsome assessed as half life measured upto 60 mins by LC-MS/MS analysis; format: ADME; details: liver microsomes
[16] = Microsomal stability in mouse liver microsome assessed as half life measured upto 60 mins by LC-MS/MS analysis; format: ADME; details: liver microsomes
HUVEC [17] = experiment: Induction of mitochondrial damage in high glucose-induced human HUVEC cells assessed as increase in monomer formation at 10 uM incubated for 24 hrs by JC-1 staining based flow cytometry analysis; format: functional, cell-based
HUVEC [18] = experiment: Upregulation of GPX4 expression in high glucose-induced human HUVEC cells at 10 uM incubated for 24 hrs by Western blot analysis; format: functional, cell-based
Outline: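 HUVECs exposed 24 h to 30 mM high glucose and 10 μM compound, then lysed in RIPA. Protein by BCA; 15 μg per lane run on 12% SDS-PAGE and blotted to PVDF. Probed with anti-GPX4 (1:1000) and anti-β-actin (1:5000) overnight at 4 °C, detected by ECL, and quantified by densitometry. Untreated cells normalized to 1; n = 3.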

HUVEC [19] = experiment: Anti-ferroptotic activity against human HUVEC cells assessed as decrease in intracellular ferrous ion level at 10 uM incubated for 24 hrs by ferroOrange probe based analysis; format: functional, cell-based
Outline: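 After 24 h with 30 mM high glucose and 10 μM compound, HUVECs were washed three times in serum-free medium. Loaded with 1 μM FerroOrange for 30 min at 37 °C, 5% CO2, then imaged by fluorescence microscopy. Ferrous ion signal quantified relative to untreated control set to 1; n = 3.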

HUVEC [20] = experiment: Anti-ferroptotic activity against human HUVEC cells assessed as decrease in LPO level at 10 uM incubated for 24 hrs; format: functional, cell-based
Outline: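 HUVECs given 30 mM high glucose plus 10 μM compound for 24 h. Cells collected, extracted and sonicated on ice (3 s on, 7 s off, 3 min total), then spun 8000 × g for 10 min at 4 °C. LPO measured in the supernatant with a kit. Values relative to untreated cells set to 1; n = 3.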

HUVEC [21] = experiment: Anti-ferroptotic activity against human HUVEC cells assessed as decrease in MDA level at 10 uM incubated for 24 hrs; format: functional, cell-based
Outline: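 Cells were HUVECs under 30 mM high glucose with 10 μM compound, 24 h. Lysed in Western/IP lysis buffer and spun 10 000 × g for 10 min. MDA measured by kit in the supernatant and normalized to mg protein. Expressed relative to untreated control set to 1; n = 3.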

HUVEC [22] = experiment: Inhibition of ROS accumulation in high glucose-induced human HUVEC cells at 10 uM incubated for 24 hrs by DCF-DA staining based fluorescence microscopic analysis

| SMILES | Activity (HUVEC [2]) | EC50 (HUVEC [3]) [µM] | IC50 [4] [µM] | solubility kinetic [5] [µM] | Activity [6] [%] | Activity (HUVEC [7]) | also measured |
| --- | --- | --- | --- | --- | --- | --- | --- |
| CCOc1ccccc1-n1c(C(C)N2CCN(C(=O)COc3ccc(Cl)cc3)CC2)nc2ccccc2c1=O (stereo not drawn) [ERASTIN] | – | – | – | – | – | – | Activity (HUVEC [1]): 75% |
| O=C(N/N=C/c1cccc(O)c1O)c1ccc(NC2CCCCC2)c(NCc2ccccc2)c1 | Toxic | – | – | – | – | – | – |
| O=C(N/N=C/c1ccc(F)c([N+](=O)[O-])c1)c1ccc(NC2CCCCC2)c(NCc2ccccc2)c1 | Toxic | – | – | – | – | – | – |
| O=C(N/N=C/c1ccc(F)c(Br)c1)c1ccc(NC2CCCCC2)c(NCc2ccccc2)c1 | Non-Toxic | – | – | – | – | – | – |
| CCOC(=O)c1ccc(NC2CCCCC2)c(N)c1 | – | 0.6 | 54.3 | > 200 | 52.5 | Non-Toxic | remaining at 1 h [8]: 6%; remaining at 1 h [9]: 4%; remaining at 1 h [10]: 5%; remaining at 1 h [11]: 7.6%; remaining at 1 h [12]: 6.1%; remaining at 1 h [13]: 6.6%; half-life [14]: 16.8 min; half-life [15]: 18.4 min; half-life [16]: 2.7 min |
| O=C(N/N=C/c1cccc([N+](=O)[O-])c1)c1ccc(NC2CCCCC2)c(NCc2ccccc2)c1 | Non-Toxic | 0.69 | 45.9 | 20 (≈ 9.43 µg/mL) | 53.3 | Non-Toxic | – |
| O=C(N/N=C/c1ccc(Br)cc1)c1ccc(NC2CCCCC2)c(NCc2ccccc2)c1 | Non-Toxic | – | – | – | – | – | – |
| O=C(N/N=C/c1ccc(Cl)cc1)c1ccc(NC2CCCCC2)c(NCc2ccccc2)c1 | Non-Toxic | 0.73 | 46.8 | 28.6 (≈ 13.2 µg/mL) | 53.4 | Non-Toxic | – |
| O=C(N/N=C/c1ccccc1OCc1ccccc1)c1ccc(NC2CCCCC2)c(NCc2ccccc2)c1 | Toxic | – | – | – | – | – | – |
| COc1ccc(/C=N/NC(=O)c2ccc(NC3CCCCC3)c(NCc3ccccc3)c2)c(O)c1 | Non-Toxic | – | – | – | – | – | – |
| CCOC(=O)c1ccc(NC2CCCCC2)c(NCc2ccccc2)c1 | – | – | 46.8 | 6.2 (≈ 2.19 µg/mL) | 56.4 | – | – |
| O=C(N/N=C/c1ccccc1)c1ccc(NC2CCCCC2)c(NCc2ccccc2)c1 | Non-Toxic | – | – | – | – | – | – |
| O=C(N/N=C/c1ccc(Cl)c(Cl)c1)c1ccc(NC2CCCCC2)c(NCc2ccccc2)c1 | Non-Toxic | – | – | – | – | – | – |
| COc1cc(/C=N/NC(=O)c2ccc(NC3CCCCC3)c(NCc3ccccc3)c2)cc(OC)c1 | Non-Toxic | – | – | – | – | – | – |
| CN(C)c1ccc(/C=N/NC(=O)c2ccc(NC3CCCCC3)c(NCc3ccccc3)c2)cc1 | Non-Toxic | – | – | – | – | – | – |
| O=C(N/N=C/c1ccc(N2CCCC2)cc1)c1ccc(NC2CCCCC2)c(NCc2ccccc2)c1 | Non-Toxic | – | – | – | – | – | – |
| COc1ccccc1/C=N/NC(=O)c1ccc(NC2CCCCC2)c(NCc2ccccc2)c1 | Non-Toxic | 0.65 | 54.5 | 25 (≈ 11.4 µg/mL) | 57.4 | Non-Toxic | – |
| N#Cc1ccc(/C=N/NC(=O)c2ccc(NC3CCCCC3)c(NCc3ccccc3)c2)cc1 | Toxic | – | – | – | – | – | – |
| O=C(N/N=C/c1ccc(OCc2ccccc2)cc1)c1ccc(NC2CCCCC2)c(NCc2ccccc2)c1 | Non-Toxic | 0.5 | 38.1 | 20 (≈ 10.7 µg/mL) | 65.9 | Non-Toxic | Activity (HUVEC [17]): Active; Activity (HUVEC [18]): Active; Activity (HUVEC [19]): Active; Activity (HUVEC [20]): Active; Activity (HUVEC [21]): Active; remaining at 1 h [8]: 105%; remaining at 1 h [9]: 110%; remaining at 1 h [10]: 38%; remaining at 1 h [11]: 0.6%; remaining at 1 h [12]: 1%; remaining at 1 h [13]: 1%; half-life [14]: 4.9 min; half-life [15]: 9.1 min; half-life [16]: 9 min; Activity (HUVEC [22]): Active |
| O=C(N/N=C/c1ccc(O)cc1)c1ccc(NC2CCCCC2)c(NCc2ccccc2)c1 | Non-Toxic | 0.79 | 56.8 | 28.6 (≈ 12.7 µg/mL) | 53.3 | Non-Toxic | – |
| O=C(N/N=C/c1ccc([N+](=O)[O-])cc1)c1ccc(NC2CCCCC2)c(NCc2ccccc2)c1 | Non-Toxic | – | – | – | – | – | – |
| O=C(N/N=C/c1cccc(OCc2ccccc2)c1)c1ccc(NC2CCCCC2)c(NCc2ccccc2)c1 | Non-Toxic | 0.68 | 59.2 | 20 (≈ 10.7 µg/mL) | 52.2 | Non-Toxic | – |
| N#Cc1cccc(/C=N/NC(=O)c2ccc(NC3CCCCC3)c(NCc3ccccc3)c2)c1 | Non-Toxic | 0.61 | 38.6 | 22.2 (≈ 10 µg/mL) | 59.6 | Non-Toxic | – |

Source: ChEMBL document CHEMBL5385970, “Design, synthesis, and evaluation of novel ferrostatin derivatives for the prevention of HG-induced VEC ferroptosis” (RSC Med Chem, 2024)
